This note sets out measurements from ChEMBL document CHEMBL4680349, “Design, synthesis and evaluation of 1-benzyl-1H-imidazole-5-carboxamide derivatives as potent TGR5 agonists” (Bioorg Med Chem, 2021).

Usually EC50 stands for the concentration that produces a half-maximal response. As usually defined, the IC50 is the concentration that gives 50% inhibition.

The target of data set [1] is T1, G-protein coupled bile acid receptor 1 (Homo sapiens) (UniProt Q8TDU6).
T1 sequence (whole entry): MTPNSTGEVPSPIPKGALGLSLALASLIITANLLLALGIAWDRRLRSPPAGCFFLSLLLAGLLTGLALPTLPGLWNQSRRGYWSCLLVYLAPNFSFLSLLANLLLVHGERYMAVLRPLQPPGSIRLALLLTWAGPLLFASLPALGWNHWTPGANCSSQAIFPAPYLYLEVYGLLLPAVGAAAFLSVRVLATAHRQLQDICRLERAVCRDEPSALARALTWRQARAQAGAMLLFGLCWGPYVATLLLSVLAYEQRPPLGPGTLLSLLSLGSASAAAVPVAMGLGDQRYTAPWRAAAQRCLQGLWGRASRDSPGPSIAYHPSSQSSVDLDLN
The data set is described as follows: Agonist activity at human TGR5 transfected in HEK293T cells assessed intracellular cAMP level at 40 uM by HTRF assay. It counts as functional, cell-based. As to conditions: filed as agonist. The method, boiled down:
(§1)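 HEK293T stable line made by lentiviral transfection with drug selection. cAMP measured by HTRF cAMP dynamic 2 kit. Compounds from 10 mM DMSO stocks. 10 μM LCA defined as 100% and 0.1% DMSO as 0% hTGR5 activation. Mean of three independent experiments.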
For orientation: Cyclic AMP is a second messenger, typically raised through Gs and lowered through Gi signalling.

Data set [2] has as its target T1, G-protein coupled bile acid receptor 1 (Homo sapiens). The data set is described as follows: Agonist activity at human TGR5 transfected in HEK293T cells assessed intracellular cAMP level at 10 uM by HTRF assay. It counts as functional, cell-based. The method, boiled down: as §1
For data set [3], the target named is T2, G-protein coupled bile acid receptor 1 (Homo sapiens, UniProt Q8TDU6).
T2 sequence (Q8TDU6 whole entry): T1 sequence (whole entry)
The data set is described as follows: Agonist activity at human TGR5 transfected in HEK293T cells assessed intracellular cAMP level by HTRF assay. It counts as functional, cell-based.

Data set [4] addresses T3, G-protein coupled bile acid receptor 1 (Mus musculus, UniProt Q80SS6).
T3 sequence (Q80SS6 whole entry): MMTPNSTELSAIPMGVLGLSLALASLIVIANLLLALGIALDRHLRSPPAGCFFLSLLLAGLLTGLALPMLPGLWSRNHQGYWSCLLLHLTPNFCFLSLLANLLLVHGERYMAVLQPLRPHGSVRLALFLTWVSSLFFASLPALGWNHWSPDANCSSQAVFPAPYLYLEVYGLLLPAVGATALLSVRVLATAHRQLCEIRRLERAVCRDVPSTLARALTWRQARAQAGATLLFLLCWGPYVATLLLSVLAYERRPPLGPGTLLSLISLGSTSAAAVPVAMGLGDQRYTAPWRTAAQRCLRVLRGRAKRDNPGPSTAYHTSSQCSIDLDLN
Briefly: Agonist activity at mouse TGR5 transfected in HEK293T cells assessed intracellular cAMP level by HTRF assay. It is filed as functional, cell-based. The method, boiled down:
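Run by the same cAMP HTRF method used for human TGR5, with compounds from 10 mM DMSO stocks. EC50 given as mean ± SEM of three independent experiments.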

For data set [5], the target named is T4, Bile acid receptor (Homo sapiens) (UniProt Q96RI1).
T4 sequence (whole entry): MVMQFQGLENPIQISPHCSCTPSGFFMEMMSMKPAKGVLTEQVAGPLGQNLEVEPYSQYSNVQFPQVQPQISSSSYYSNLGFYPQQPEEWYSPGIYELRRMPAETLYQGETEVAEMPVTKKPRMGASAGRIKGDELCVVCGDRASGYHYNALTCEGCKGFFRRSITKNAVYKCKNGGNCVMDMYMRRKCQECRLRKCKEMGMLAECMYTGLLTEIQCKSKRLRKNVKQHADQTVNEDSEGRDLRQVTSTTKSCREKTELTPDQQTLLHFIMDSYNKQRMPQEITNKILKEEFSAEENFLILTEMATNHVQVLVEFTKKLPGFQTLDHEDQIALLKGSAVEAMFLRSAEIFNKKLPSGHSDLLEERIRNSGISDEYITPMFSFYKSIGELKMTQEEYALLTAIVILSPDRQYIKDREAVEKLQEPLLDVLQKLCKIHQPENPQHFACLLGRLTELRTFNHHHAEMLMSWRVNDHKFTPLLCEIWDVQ
The data set is described as follows: Agonist activity at GST-tagged human FXR-LBD using biotinylated SRC-1 peptide as substrate at 20 uM by HTRF assay. The method, boiled down: (§2)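 Reaction mix in HTRF buffer (50 mM Hepes pH 7.0, 125 mM KF, 0.125% CHAPS, 0.05% dry milk): 10 nM GST-FXRα LBD, 100 nM biotin-SRC1, 0.83 nM Eu-anti-GST, 41.75 nM streptavidin-XL665. Incubated at room temperature, read as (665/620 nm)×10,000. 50 μM CDCA defined as 100% and 0.1% DMSO as 0% activation.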
In general terms: Time-resolved FRET reads energy transfer from a long-lived donor to a nearby acceptor.

Data set [6] has as its target T4, Bile acid receptor (Homo sapiens). The data set is described as follows: Agonist activity at GST-tagged human FXR-LBD using biotinylated SRC-1 peptide as substrate at 50 uM by HTRF assay. The method, boiled down:
as §2

Data set [7] shares this target. Briefly: Agonist activity at GST-tagged human FXR-LBD using biotinylated SRC-1 peptide as substrate at 10 uM by HTRF assay. The method, boiled down: as §2
Data set [8] can be described thus: Stability of the compound in human plasma assessed as parent compound remaining measured after 60 mins. It counts as ADME, cell-free. As to conditions: read-out: Stabilty.
A short description of data set [9]: Stability of the compound in human plasma assessed as parent compound remaining measured after 120 mins. It is filed as ADME, cell-free. The conditions noted are these: read-out: Stabilty.
The next data set concerns HeLa. The data set is described as follows: Cytotoxicity against human HeLa cells assessed as reduction in cell viability incubated for 24 hrs by CCK8 assay. It counts as functional, cell-based. The method, boiled down: (§3)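 Cells exposed to compounds for 24 h, then viability read by CCK8 assay to give IC50.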
Data set [10] concerns Mus musculus. The data set is described as follows: Antidiabetic activity against in C57BL/6J mouse assessed reduction in glucose AUC at 30 mg/kg, po pretreated for 60 mins followed by 2 g/kg glucose orally administered measured upto 120 mins by OGTT method relative to control. It counts as functional. Also on record: scale not given: the % may be the effect or the level left. As to conditions: time min <=180.

Another data set concerns A549. Briefly: Cytotoxicity against human A549 cells assessed as reduction in cell viability incubated for 24 hrs by CCK8 assay. It is filed as functional, cell-based. The conditions noted are these: A549, 24 h. The method, boiled down:
as §3

For data set [11], the system named is Mus musculus. The data set is described as follows: Induction of GLP-1 secretion in TGR5 knock out C57BL/6J mouse assessed as serum GLP-1 level at 30 mg/kg, po followed by 2 g/kg glucose orally administered measured after 5 mins by ELISA relative to control. It counts as functional, organism-based. The method, boiled down:
(§4)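 Eight-week-old WT or TGR5−/− mice fasted overnight, then given vehicle (0.25% CMC) or compound 30 mg/kg orally. Oral glucose 2.0 g/kg 1 h later. Blood taken 5 min after glucose into tubes with DPP IV inhibitor and EDTA. Serum active GLP-1(7–36 amide) measured by ELISA.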

Data set [12] deals with Mus musculus. Briefly: In vivo agonist activity at TGR5 in wild type C57BL/6J mouse assessed as induction of GLP-1 secretion at 30 mg/kg, po followed by 2 g/kg glucose orally administered measured after 5 mins by ELISA relative to control. It is filed as functional, organism-based. The method, boiled down: as §4
Background: An ELISA detects its analyte on a solid surface through an enzyme-linked reagent.

The structures appear in SMILES notation. Active and inactive are the calls of the source.

`C[C@H](c1ccccc1)n1cncc1C(=O)N1CCN(c2ccccc2)CC1`: the Activity in data set [1] worked out at 81.6%; in data set [2] (filed as agonist), 41.7%.

Regarding `COc1ccc(N2CCN(C(=O)c3cncn3[C@H](C)c3ccccc3)CC2)cc1`, the Activity in [1] amounted to 89.7%; in data set [2] (filed as agonist) it was 79.1%. It took 4390 nM to reach a half-maximal effect in [3] (EC50).

`C[C@H](c1ccccc1)n1cncc1C(=O)Nc1ccc(Cl)cc1`: the Activity in data set [1] was determined as 84.1%; in data set [2], 37.7%.

For the compound `C[C@H](c1ccccc1)n1cncc1C(=O)Nc1ccccc1F`, the figures for the Activity in [1] and in data set [2] were 48.4% and 16.5%, respectively.

Take `C[C@H](c1ccccc1)n1cncc1C(=O)N(C)c1ccc(Cl)cc1`: the Activity in [1] came to 71.9%; in [2] (filed as agonist) it was 63.1%.

Consider `COc1ccc(NC(=O)c2cncn2[C@H](C)c2ccccc2)cc1`, for which the Activity in [1] turned out to be 66.5%; in [2], 25.3%.

Turning to `O=C(c1cncn1Cc1cc(Cl)ccc1Cl)N1CCN(C2CC2)c2ccccc21`, the EC50 worked out at 832 nM in [4] and 9.5 nM in [3]. Further, the Activity is -0.8% in [5], 0.31% in [6], 2.3% in data set [7] and 13.7% in the data set on Mus musculus [10]. Besides, the remaining at 1 h in [8] came out at 112%. The remaining at 2 h in [9] was found to be 105%. The 50% inhibitory concentration (IC50) in the data set with HeLa and in the data set on A549 was > 50000 nM each time.

On to `C[C@H](c1ccccc1)n1cncc1C(=O)N1CCN(C2CC2)c2ccccc21`, for which the figures for the Activity in [1] and in [2] (filed as agonist) were 97.4% and 89.8%, respectively. Further, the response in data set [3] was half-maximal at 330 nM (EC50).

Regarding `C[C@H](c1ccccc1)n1cncc1C(=O)N(C)c1ccc(F)cc1`, the Activity in data set [1] amounted to 85.4%; in [2] (filed as agonist), 70.9%. For the same compound, in data set [3], the half-maximal effective concentration (EC50) is 1050 nM.

As to `O=C(c1cncn1Cc1ccccc1Cl)N1CCN(C2CC2)c2ccccc21`, the 50% effective concentration (EC50) in [4] worked out at 3690 nM; in data set [3], 118 nM.

With `Cc1ccc(NC(=O)c2cncn2[C@H](C)c2ccccc2)cc1`, the Activity in data set [1] amounted to 63.3%; in data set [2], 20.2%.

Turning to `O=C(c1cncn1Cc1ccc(F)cc1)N1CCN(C2CC2)c2ccccc21`, the results for the concentration giving a half-maximal response (EC50) in data set [4] and in [3] were > 10000 nM and 568 nM, respectively.

As for `COc1ccccc1N1CCN(C(=O)c2cncn2[C@H](C)c2ccccc2)CC1`, the Activity worked out at 49.2% in data set [1] and 17.4% in [2].

On to `Cc1ccc(N(C)C(=O)c2cncn2[C@H](C)c2ccccc2)cc1`, for which the Activity in data set [1] came out at 86.7%; in data set [2] (filed as agonist), 62.1%.

In the case of `C[C@H](c1ccccc1)n1cncc1C(=O)N1CCOc2ccccc21`, the values for the Activity in data set [1] and in data set [2] (filed as agonist) were 74.5% and 54.1%, respectively.

`C[C@H](c1ccccc1)n1cncc1C(=O)N1CCN(c2ccccc2F)CC1`: the Activity was found to be 95.3% in data set [1] and 79.3% in data set [2] (filed as agonist). In data set [3], this compound yielded an EC50 of 1090 nM.

Consider `C[C@H](c1ccccc1)n1cncc1C(=O)Nc1ccc(F)cc1`, for which the Activity in data set [1] is 85.2%; in data set [2] (filed as agonist), 51.3%.

In the case of `O=C(c1cncn1Cc1ccc(F)cc1F)N1CCN(C2CC2)c2ccccc21`, the EC50 in [4] was > 10000 nM; in [3] it was 338 nM.

On to `C[C@H](c1ccccc1)n1cncc1C(=O)Nc1cccc(F)c1`, for which the Activity was 56.2% in data set [1] and 20.1% in data set [2].

As for `C[C@H](c1ccccc1)n1cncc1C(=O)N1CCCc2ccccc21`, the Activity came to 77.1% in data set [1] and 48.3% in [2] (filed as agonist).

`O=C(c1cncn1Cc1ccccc1)N1CCN(C2CC2)c2ccccc21`: the results for the half-maximal effective concentration (EC50) in data set [4] and in data set [3] were 3500 nM and 1750 nM, respectively.

As to `O=C(c1cncn1Cc1ccc(Cl)cc1Cl)N1CCN(C2CC2)c2ccccc21`, the result with Mus musculus [11] was inactive. Further, the EC50 in data set [4] turned out to be 611 nM; in data set [3], 6.8 nM. Further, the Activity in data set [5] was 1.6%; in [6], -1.1%; in [7], 1.1%; in the data set with Mus musculus [10], 15.8%. For the same compound, the remaining at 1 h in [8] is 107%. For the same compound, in data set [9], the remaining at 2 h is 104%. Further, the concentration for half-maximal inhibition (IC50) in the data set on HeLa and in the data set with A549 was > 50000 nM throughout. Besides, in the data set on Mus musculus [12], the result was Active.
